Measurements of several laboratories.
Protocols differ between the studies behind these lines.
Target: NT-3 growth factor receptor (NTRK3, Homo sapiens, UniProt Q16288)

| Compound | effect on | method | concentration | remaining binding [%] |
| --- | --- | --- | --- | --- |
| COc1ccnn2ncc(-c3ccnc(N(C)C)n3)c12 | binding |  | 1 µM | 81 |
| C[C@@H](c1ccc(-n2cnc3c(N)ncnc32)cc1)N1CCc2nn(C)c(Cc3ccccc3)c2C1=O | binding | competition with immobilised ligand | 0.1 µM | 40 |
| O=C(NCc1ncc(C(F)(F)F)cc1Cl)c1ccc2c(c1)C1(CCS(=O)(=O)CC1)[C@@H](C1CC1)N2S(=O)(=O)c1ccc(F)cc1 | cell-free assay | competition with immobilised ligand | 1 µM | 71 |
| COc1cnc(Nc2cccc(S(N)(=O)=O)c2)nc1N1CCN(c2ccccc2)C(=O)C1 | binding | competition with immobilised ligand | 1 µM | 100 |
| N[C@H]1CCN(c2nccc(-c3cnn4ncccc34)n2)C1 | binding |  | 1 µM | 85 |
| O=c1nc(-c2ccccn2)sc2ccccc12 | cell-free assay | competition with immobilised ligand | 1 µM | 72 |
| C[C@@H]1CCN(c2nccc(-c3cnn4ncccc34)n2)C1 | binding |  | 1 µM | 70 |
| O=C(NCCCN1CCOCC1)c1ccc(Nc2ncc(Cl)c(-c3ccc(Cl)s3)n2)cc1 | binding | competition with immobilised ligand | 1 µM | 46 |
| C=CC(=O)N1CCC(C(=O)NCC(=O)N2CCN(c3nc(-c4cnc(N)nc4C(F)F)nc(N4CCOCC4)n3)CC2)CC1 | binding | competition with immobilised ligand | 1 µM | 86 |
| CCN1CCN(Cc2ccc(C(=O)Nc3ccc(C)c(Oc4ccc5c(c4)CC(=O)N5)c3)cc2C(F)(F)F)CC1 | binding | competition with immobilised ligand | 1 µM | 68 |
| CN(c1nccc(-c2cnn3ncccc23)n1)C1CC1 | binding |  | 1 µM | 100 |
| O=C(c1ccc(Nc2nccc(-c3cc4ccccc4s3)n2)cc1)N1CCC(N2CCCC2)CC1 | binding | competition with immobilised ligand | 1 µM | 71 |
| C[C@H](NC(=O)c1cnc2n1[C@](C)(Cc1ccc(C#N)cc1)C(=O)N2c1cc(Cl)c(F)c(Cl)c1)C(=O)NC1(c2ccccn2)CC1 | cell-free assay | competition with immobilised ligand | 1 µM | 100 |
| c1cnn2ncc(-c3ccnc(N4CCC45COC5)n3)c2c1 | binding |  | 1 µM | 73 |
| Cn1cc(Cl)c2c(Oc3c(F)cc(Nc4cc(Cl)nc(N)n4)cc3F)ccnc21 | cell-free assay | competition with immobilised ligand | 0.1 µM | 76 |
| O=C(c1ccc(Nc2ncc(Cl)c(-c3cc4ccccc4s3)n2)cc1)N1CCC(N2CCCC2)CC1 | binding | competition with immobilised ligand | 1 µM | 36 |
| COc1ncc2cc3ccccc3nc2c1C#N | cell-free assay | competition with immobilised ligand | 5 µM | 74 |
| Nc1ncc2c(n1)-c1c([nH]c3ccc(C#CC4CC4)cc13)CCCC2 | binding | competition with immobilised ligand | 1 µM | 99 |
| CCC(=O)N[C@H]1CC[C@@H](C(=O)N(C)c2ccc(-c3nc4ccccc4o3)cc2)C1 | cell-free assay | competition with immobilised ligand | 1 µM | 32 |
| O=C(Nc1c[nH]nc1C(=O)NC1CCNCC1)c1cc(F)cc(F)c1 | binding | competition with immobilised ligand | 1 µM | 100 |
| O=C(Nc1cccnn1)N1CC(C/C=C/c2cncc(Oc3ccc(C(F)(F)F)cn3)n2)C1 | cell-free assay | competition with immobilised ligand | 1 µM | 85 |
| CC1CCCN1c1nccc(-c2cnn3ncccc23)n1 (stereo not shown) | binding |  | 1 µM | 100 |
